Results: ChEMBL document CHEMBL1153564 (Antimicrob Agents Chemother, 2008)
In brackets after ≈: the same amount, converted by molar mass. Activity calls are given as the source filed them. No cut-off for these calls is given here. Starred links: 1 amine or outer side, 2 acyl side, 3 side chain; linkers in the order of their positions; H or OH if unused. Positions of bridges follow the written chain, without caps; N, C: chain ends. Non-standard residues stand in square brackets, D forms with d. Residues, ends and D or L forms follow the SMILES beside them. *: point of attachment. pTerphenylCO(4''-OnC5H11) = CCCCCOc1ccc(-c2ccc(-c3ccc(C(=O)*)cc3)cc2)cc1; Orn(4R-OH,5R-OH) = O=C([C@H](C[C@@H](O)[C@@H](O)N[*:3])N[*:1])[*:2]; hTyr(3S-OH,4S-OH) = N[C@H](C(=O)O)[C@H](O)[C@@H](O)c1ccc(O)cc1; Pro(3S-OH,4S-Me) = C[C@H]1CN[C@H](C(=O)O)[C@H]1O; Hyp = O=C(O)[C@@H]1C[C@@H](O)CN1

Columns and labels:
Nakaseomyces glabratus [1] = assay: Antifungal activity against Candida glabrata 5376 infected in neutropenic ICR/Swiss mouse candidiasis model assessed as […] burden per kidney administered intraperitoneally every 48 hrs up to 4 days measured per 96 hrs; format: functional; conditions: Nakaseomyces glabratus, 5376, Kidney, ip
In short: (§1)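 Neutropenic ICR/Swiss mice infected i.v. with the strain; therapy began 2 h later. Total doses of 1.25–320 mg/kg/96 h were given i.p. as 1, 2, 4 or 6 doses (q96h, q48h, q24h, q16h), three mice per regimen. Kidney CFU were counted after 4 days. Effect is the change from untreated controls at the end of therapy.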

Candida albicans [2] = assay: Antifungal activity against Candida albicans 580 infected in neutropenic ICR/Swiss mouse candidiasis model assessed as dose required to maintain […] of 3.81 +/- 0.33 log10CFU per kidney administered intraperitoneally every 24 hrs up to 4 days measured per 24 hrs; format: functional
In short: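 Neutropenic mice (cyclophosphamide sc on days −4, −1 and +2) were infected iv 2 h before therapy. Five total doses from 0.078 to 20 mg/kg/24 h were given ip q24h for 4 days, three mice per regimen. Kidney CFU were measured at the end of therapy. Static and 1-log-kill doses were derived from a Hill sigmoid dose-effect fit.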

Nakaseomyces glabratus [3] = assay: Antifungal activity against Candida glabrata 513 infected in neutropenic ICR/Swiss mouse candidiasis model assessed as dose required to maintain […] burden of 1.83 +/- 0.54 log10CFU per kidney administered intraperitoneally every 24 hrs up to 4 days measured per 24 hrs; format: functional
Candida albicans [4] = assay: Antifungal activity against Candida albicans K-1 infected in neutropenic ICR/Swiss mouse candidiasis model assessed as suppression of fungal regrowth at 5 mg/kg, ip administered 2 hrs postinfection as single dose by time-kill assay; format: functional, organism-based; set-up: dose 5 mg/kg
In short: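 Single ip dose (20, 5 or 1.25 mg/kg) given 2 h after iv infection of neutropenic mice with K-1. Three treated and three control mice were sampled at intervals over 96 h for kidney CFU. PAFE is the time for treated burden to rise 1 log10 after serum levels fall below MIC, minus the same time in controls. Free drug was taken as 1%.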

Candida albicans [5] = assay: Antifungal activity against Candida albicans K-1 infected in neutropenic ICR/Swiss mouse candidiasis model assessed as prolongation of fungal growth suppression at 1.25 mg/kg, ip administered 2 hrs postinfection as single dose by time-kill assay; format: functional; conditions: route intraperitoneal
In short: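 Single ip dose of 1.25, 5 or 20 mg/kg given 2 h after iv infection of neutropenic mice. Groups of 3 treated and 3 control mice sampled at 1–24 h intervals over 96 h. Kidney homogenates plated on SDA, 24 h at 35°C. PAFE = time for treated burden to rise 1 log10 CFU/kidney after serum level fell below MIC, minus the same time in controls.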

Candida albicans [6] = assay: Antifungal activity against Candida albicans K-1 infected in neutropenic ICR/Swiss mouse candidiasis model assessed as dose required for 1-log10 reduction in […] per kidney administered intraperitoneally every 24 hrs up to 4 days measured per 96 hrs; format: functional
In short: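 Neutropenic mice were infected iv with C. albicans K-1 2 h before therapy. Total doses of 1.25, 5, 20, 80 and 320 mg/kg/96 h were split into 1, 2, 4 or 6 ip doses (q96h, q48h, q24h, q16h), three mice per regimen. Effect is the log10 CFU/kidney relative to untreated controls at 96 h. Static and 1-log doses were taken from a Hill model fit.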

Nakaseomyces glabratus [7] = assay: Antifungal activity against Candida glabrata 5376 infected in neutropenic ICR/Swiss mouse candidiasis model assessed as […] burden per kidney administered intraperitoneally every 16 hrs up to 4 days measured per 96 hrs; format: functional; conditions: Nakaseomyces glabratus, 5376, Kidney, ip; in short: as §1
Candida tropicalis = assay: Antifungal activity against Candida tropicalis 98-234 assessed as partial growth inhibition after 24 hrs by CLSI end point method; format: functional; conditions: 98-234, 24 h
[8] = Cmax in human at 100 mg/day; format: ADME, organism-based; set-up: dose 100 mg/day; conditions: in vivo
Nakaseomyces glabratus [9] = assay: Antifungal activity against Candida glabrata 32930 infected in neutropenic ICR/Swiss mouse candidiasis model assessed as fungal count per kidney administered 2 hrs postinfection measured up to 48 hrs; format: functional
In short: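 Untreated neutropenic mice infected via the tail vein (inoculum about 6.1 log10 CFU/ml, 0.1 ml). Growth is the rise in kidney CFU over 48 h. Kidneys were homogenised, serially diluted 1:10 and plated on SDA for 24 h at 35°C. Mean of three mice.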

Nakaseomyces glabratus [10] = assay: Antifungal activity against Candida glabrata 5376 infected in neutropenic ICR/Swiss mouse candidiasis model assessed as fungal count per kidney administered 2 hrs postinfection measured up to 48 hrs; format: functional
In short: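 Female ICR/Swiss mice (23–27 g) made neutropenic with cyclophosphamide s.c. (150 mg/kg day −4, 100 mg/kg day −1, 100 mg/kg day +2). Infected by tail vein with 0.1 ml inoculum (~6.1 log10 CFU/ml). Kidneys of untreated mice were homogenised and plated on SDA for 24 h at 35°C. Growth over 48 h is given as log10 CFU/kidney.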

Nakaseomyces glabratus [11] = assay: Antifungal activity against Candida glabrata 37661 assessed as complete growth inhibition after 24 hrs by CLSI end point method; format: functional; conditions: Nakaseomyces glabratus, 37661, 24 h
In short: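 Two end points were read against the drug-free control well: partial growth inhibition (the CLSI end point) and complete inhibition. Run in duplicate on four separate occasions; the value is the mean. Drug stock was made in DMSO and diluted in 0.9% NaCl.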

[12] = Elimination half life in serum of neutropenic ICR/Swiss mouse candidiasis model at 80 mg/kg, ip by reverse-phase high-pressure liquid chromatography; format: ADME, organism-based; set-up: dose 80 mg/kg, route intraperitoneal; conditions: read-out: beta t1/2 (converted)
In short: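 Infected neutropenic ICR/Swiss mice given single ip doses (5, 20 or 80 mg/kg; 0.2 ml); serum from three isoflurane-anaesthetised mice at 1, 4, 8, 12, 24 and 48 h, stored at −80°C, assayed by reverse-phase HPLC with fluorescence detection, loratadine internal standard, linear 10–50,000 ng/ml. Noncompartmental analysis; half-life by nonlinear least squares.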

Nakaseomyces glabratus [13] = assay: Antifungal activity against Candida glabrata 5376 infected in neutropenic ICR/Swiss mouse candidiasis model assessed as reduction of […] in kidney at 20 mg/kg, ip administered 2 hrs postinfection as single dose measured after 96 hrs post dosing by time-kill assay; format: functional, organism-based; set-up: dose 20 mg/kg
In short: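 Neutropenic mice were infected i.v. and 2 h later given a single i.p. dose (1.25, 5 or 20 mg/kg). Groups of three treated and three control mice were killed at intervals over 96 h, and kidney CFU were counted on SDA (limit 100 CFU/ml). The post-antifungal effect is t − c: the time for a 1 log10 CFU/kidney increase once serum levels fall below the MIC in treated mice, minus the same time in controls.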

Nakaseomyces glabratus [14] = assay: Antifungal activity against Candida glabrata 5376 infected in neutropenic ICR/Swiss mouse candidiasis model assessed as reduction of […] in kidney at 1.25 mg/kg, ip administered 2 hrs postinfection as single dose measured after 96 hrs post dosing by time-kill assay; format: functional, organism-based; set-up: dose 1.25 mg/kg
In short: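 Neutropenic mice given a single ip dose (1.25, 5 or 20 mg/kg) 2 h after tail-vein infection. Kidneys from 3 mice per time point collected nine times over 96 h. Homogenates serially diluted 1:10 and plated on SDA, 24 h at 35°C. Detection limit 100 CFU/ml.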

Nakaseomyces glabratus [15] = assay: Antifungal activity against Candida glabrata 5376 infected in neutropenic ICR/Swiss mouse candidiasis model assessed as dose required to maintain […] of 3.71 +/- 0.21 log10CFU per kidney administered intraperitoneally once every 96 hrs measured per 96 hrs

Work on CCCCCOc1ccc(-c2ccc(-c3ccc(C(=O)N[C@H]4C[C@@H](O)[C@@H](O)NC(=O)[C@@H]5[C@@H](O)[C@@H](C)CN5C(=O)[C@H]([C@@H](C)O)NC(=O)[C@H]([C@H](O)[C@@H](O)c5ccc(O)cc5)NC(=O)[C@@H]5C[C@@H](O)CN5C(=O)[C@H]([C@@H](C)O)NC4=O)cc3)cc2)cc1 [ANIDULAFUNGIN] ({pTerphenylCO(4''-OnC5H11)}-[Orn(4R-OH,5R-OH)]T[Hyp][hTyr(3S-OH,4S-OH)]T[Pro(3S-OH,4S-Me)]; lactam 1-C) yielded an ED50 (Nakaseomyces glabratus [1]) of 13.4 mg/kg, an Activity (Candida albicans [2]) of 0.94 mg/kg and an Activity (Nakaseomyces glabratus [3]) of 2.45 mg/kg. For the same molecule, the Activity (Candida albicans [4]) was “Active”, the Activity (Candida albicans [5]) was 56 h and the Activity (Candida albicans [6]) was 8.1 mg/kg. For the same molecule, the ED50 (Nakaseomyces glabratus [7]) was 26.3 mg/kg, the MIC (Candida tropicalis) was 0.015 µg/mL (≈ 0.0132 µM) and the Cmax [8] was 11000 ng/mL. For the same molecule, the log10cfu (Nakaseomyces glabratus [9]) was 1.29, the log10cfu (Nakaseomyces glabratus [10]) was 2.1 and the MIC (Nakaseomyces glabratus [11]) was 2 µg/mL (≈ 1.75 µM). The half-life [12] was 24 h, the Activity (Nakaseomyces glabratus [13]) was “Active” and the Activity (Nakaseomyces glabratus [14]) was “Active”. For the same molecule, the Activity (Nakaseomyces glabratus [15]) was 9.06 mg/kg.
